ChEMBL document CHEMBL1140237, “6-(2-Phenylethyl)nicotine: a novel nicotinic cholinergic receptor ligand” (Bioorg Med Chem Lett, 2005)
Calls of active or inactive are those of the source. No cut-off for these calls is given here.

Assays:
[1] = target: T1, Neuronal acetylcholine receptor; alpha4/beta2 (Rattus norvegicus, UniProt P09483+P12390); assay: Inhibition of [3H](-)-nicotine binding to rat brain (minus cerebellum) Nicotinic acetylcholine receptor alpha4-beta2; type: tissue-based
How it was run: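 Rat brain homogenate with cerebellum removed, labelled with [3H](-)nicotine. IC50 taken from a plot of log concentration against percent displacement, then converted to Ki. At least triplicate.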

[2] = target: Neuronal acetylcholine receptor; alpha3/beta2 (Rattus norvegicus, UniProt P04757+P12390); assay: Binding affinity for rat Nicotinic acetylcholine receptor alpha3-beta2; type: protein-complex assay
How it was run: (§1)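 Binding run by the NIMH Psychoactive Drug Screening Program under standard protocols, using cloned rat receptor preparations.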

[3] = target: Neuronal acetylcholine receptor; alpha4/beta4 (Rattus norvegicus, UniProt P09483+P12392); assay: Binding affinity for rat Nicotinic acetylcholine receptor alpha4-beta4; type: protein-complex assay; how it was run: as §1
[4] = target: Neuronal acetylcholine receptor; alpha2/beta4 (Rattus norvegicus, UniProt P12389+P12392); assay: Binding affinity for rat Nicotinic acetylcholine receptor alpha2-beta4; type: protein-complex assay; how it was run: as §1
[5] = target: Neuronal acetylcholine receptor; alpha3/beta4 (Rattus norvegicus, UniProt P04757+P12392); assay: Binding affinity for rat Nicotinic acetylcholine receptor alpha3-beta4; type: protein-complex assay; how it was run: as §1
Mus musculus [6] = assay: Percent of maximal possible antinociceptive effect at 15 mg/kg dose; failed to produce effect; type: functional
[7] = target: Neuronal acetylcholine receptor; alpha2/beta2 (Rattus norvegicus, UniProt P12389+P12390); assay: Binding affinity for rat Nicotinic acetylcholine receptor alpha2-beta2; type: protein-complex assay; how it was run: as §1
Mus musculus [8] = assay: Nicotine-like action of the compound tested in mouse in spontaneous activity assay at 15 mg/kg sc dose; NA = Not active; type: functional, organism-based; set-up: dose 15 mg/kg
How it was run: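 Male ICR mice (20–25 g), at least six per dose, given compound or 0.9% saline sc. Placed in individual photocell activity cages 5 min after injection. Beam interruptions counted over the next 10 min.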

Mus musculus [9] = assay: Nicotine-like action of the compound tested in mouse in hypothermia assay at 15 mg/kg sc dose; NA = Not active; type: functional, organism-based; set-up: dose 15 mg/kg
How it was run: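 Male ICR mice (20–25 g), at least six per dose, given compound or saline sc. Rectal temperature read by thermistor probe inserted 24 mm, just before and 30 min after injection.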

[10] = target: T1, Neuronal acetylcholine receptor; alpha4/beta2; assay: Inhibition of [3H]epibatidine binding to rat Nicotinic acetylcholine receptor alpha4-beta2; type: protein-complex assay

T1 sequence (P09483 whole entry): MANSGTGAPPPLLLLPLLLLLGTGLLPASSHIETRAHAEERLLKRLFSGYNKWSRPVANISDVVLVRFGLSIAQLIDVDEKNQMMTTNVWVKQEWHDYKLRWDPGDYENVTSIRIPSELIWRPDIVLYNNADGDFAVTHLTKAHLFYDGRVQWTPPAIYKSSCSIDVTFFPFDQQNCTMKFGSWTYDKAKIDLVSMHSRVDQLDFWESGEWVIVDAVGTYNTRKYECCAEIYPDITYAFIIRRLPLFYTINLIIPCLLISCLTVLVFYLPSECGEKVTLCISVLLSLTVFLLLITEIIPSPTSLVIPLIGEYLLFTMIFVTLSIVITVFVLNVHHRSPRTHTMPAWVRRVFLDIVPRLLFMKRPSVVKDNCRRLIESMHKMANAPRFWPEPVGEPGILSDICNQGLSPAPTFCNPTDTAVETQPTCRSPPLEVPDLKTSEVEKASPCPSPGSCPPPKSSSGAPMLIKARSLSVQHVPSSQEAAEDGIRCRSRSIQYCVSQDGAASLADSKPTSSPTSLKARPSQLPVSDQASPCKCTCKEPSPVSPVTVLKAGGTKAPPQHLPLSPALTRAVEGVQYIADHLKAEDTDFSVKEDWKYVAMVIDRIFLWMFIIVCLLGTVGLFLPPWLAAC
T1 sequence (P12390 whole entry): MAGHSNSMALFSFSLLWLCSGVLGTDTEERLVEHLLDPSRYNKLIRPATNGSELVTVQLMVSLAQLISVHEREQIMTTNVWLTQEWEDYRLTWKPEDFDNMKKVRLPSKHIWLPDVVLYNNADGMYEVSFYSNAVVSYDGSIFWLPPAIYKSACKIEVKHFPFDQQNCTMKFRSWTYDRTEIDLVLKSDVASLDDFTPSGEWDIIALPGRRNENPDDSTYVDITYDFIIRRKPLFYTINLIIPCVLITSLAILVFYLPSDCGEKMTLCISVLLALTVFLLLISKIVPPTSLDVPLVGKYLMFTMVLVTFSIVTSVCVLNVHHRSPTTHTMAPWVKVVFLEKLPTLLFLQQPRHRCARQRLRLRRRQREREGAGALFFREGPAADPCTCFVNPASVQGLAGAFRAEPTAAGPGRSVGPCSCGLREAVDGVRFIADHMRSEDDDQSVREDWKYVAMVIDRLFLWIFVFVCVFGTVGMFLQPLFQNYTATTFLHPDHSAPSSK
Sequence of Neuronal acetylcholine receptor; alpha4/beta4 (P09483 whole entry): as the sequence (P09483 whole entry) above
Sequence of Neuronal acetylcholine receptor; alpha4/beta4 (P12392 whole entry): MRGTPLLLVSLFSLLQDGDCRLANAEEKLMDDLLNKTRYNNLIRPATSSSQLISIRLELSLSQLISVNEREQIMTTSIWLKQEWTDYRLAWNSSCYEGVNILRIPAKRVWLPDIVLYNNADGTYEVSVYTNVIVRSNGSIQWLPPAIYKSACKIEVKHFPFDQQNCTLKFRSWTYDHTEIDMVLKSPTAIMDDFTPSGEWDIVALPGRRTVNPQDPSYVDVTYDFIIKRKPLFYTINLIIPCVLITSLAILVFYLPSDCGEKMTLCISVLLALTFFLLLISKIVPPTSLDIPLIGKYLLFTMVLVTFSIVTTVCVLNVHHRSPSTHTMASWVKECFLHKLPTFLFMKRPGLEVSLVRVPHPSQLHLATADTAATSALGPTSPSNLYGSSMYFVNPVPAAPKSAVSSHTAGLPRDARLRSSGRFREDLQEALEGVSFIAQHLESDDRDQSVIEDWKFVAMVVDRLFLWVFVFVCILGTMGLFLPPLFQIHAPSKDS
Sequence of Neuronal acetylcholine receptor; alpha2/beta2 (P12389 whole entry): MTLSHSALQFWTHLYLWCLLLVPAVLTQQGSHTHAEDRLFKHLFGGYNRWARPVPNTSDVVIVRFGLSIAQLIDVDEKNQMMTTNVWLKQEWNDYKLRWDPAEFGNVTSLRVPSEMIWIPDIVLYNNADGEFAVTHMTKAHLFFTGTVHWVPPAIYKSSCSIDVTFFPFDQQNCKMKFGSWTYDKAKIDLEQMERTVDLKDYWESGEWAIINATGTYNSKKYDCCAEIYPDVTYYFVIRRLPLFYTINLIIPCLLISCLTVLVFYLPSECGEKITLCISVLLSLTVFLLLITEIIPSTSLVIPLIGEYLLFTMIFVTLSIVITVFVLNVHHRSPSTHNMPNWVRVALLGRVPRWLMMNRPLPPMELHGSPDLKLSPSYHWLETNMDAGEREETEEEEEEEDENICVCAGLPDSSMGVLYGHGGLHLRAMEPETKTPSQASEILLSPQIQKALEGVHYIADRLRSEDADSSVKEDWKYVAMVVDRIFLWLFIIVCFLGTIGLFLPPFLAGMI
Sequence of Neuronal acetylcholine receptor; alpha2/beta2 (P12390 whole entry): as the sequence (P12390 whole entry) above
Sequence of Neuronal acetylcholine receptor; alpha2/beta4 (P12389 whole entry): as the sequence (P12389 whole entry) above
Sequence of Neuronal acetylcholine receptor; alpha2/beta4 (P12392 whole entry): as the sequence (P12392 whole entry) above
Sequence of Neuronal acetylcholine receptor; alpha3/beta2 (P04757 whole entry): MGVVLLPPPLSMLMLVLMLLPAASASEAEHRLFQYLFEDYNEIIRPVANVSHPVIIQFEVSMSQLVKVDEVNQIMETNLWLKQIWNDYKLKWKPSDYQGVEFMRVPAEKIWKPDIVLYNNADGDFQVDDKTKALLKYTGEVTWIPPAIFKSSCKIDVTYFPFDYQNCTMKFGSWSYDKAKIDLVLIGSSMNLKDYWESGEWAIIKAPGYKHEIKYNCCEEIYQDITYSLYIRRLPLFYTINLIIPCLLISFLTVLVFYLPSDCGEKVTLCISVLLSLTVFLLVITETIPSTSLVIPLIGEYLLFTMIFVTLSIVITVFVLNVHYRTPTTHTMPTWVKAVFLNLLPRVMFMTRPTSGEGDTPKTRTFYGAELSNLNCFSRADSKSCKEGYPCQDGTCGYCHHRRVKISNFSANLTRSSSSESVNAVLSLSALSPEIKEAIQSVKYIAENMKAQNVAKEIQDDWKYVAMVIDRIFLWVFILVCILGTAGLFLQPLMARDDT
Sequence of Neuronal acetylcholine receptor; alpha3/beta2 (P12390 whole entry): as the sequence (P12390 whole entry) above
Sequence of Neuronal acetylcholine receptor; alpha3/beta4 (P04757 whole entry): as the sequence (P04757 whole entry) above
Sequence of Neuronal acetylcholine receptor; alpha3/beta4 (P12392 whole entry): as the sequence (P12392 whole entry) above

SMILES	Ki [1] [nM]	other results
CCN(C)CCc1ccc(CCc2ccccc2)nc1	> 10000	
CCc1ccc(C2CCCN2C)cn1 (stereo not given)	5.6	
COc1ccc(CCc2ccc(C3CCCN3C)cn2)cc1 (stereo not given)	10	
CN1CCCC1c1ccc(CCc2ccccc2)nc1 (stereo not given)	15	Ki [2]: 2000 nM; Ki [3]: 400 nM; Ki [4]: 1200 nM; Ki [5]: 4600 nM; MPE (Mus musculus [6]): 2%; Ki [7]: 490 nM; Activity (Mus musculus [8]): inactive; Activity (Mus musculus [9]): inactive; Ki [10]: 200 nM
CN1CCCC1c1ccc(CCc2ccc(Cl)cc2)nc1 (stereo not given)	40	
CN1CCCC1c1ccc(CCCc2ccccc2)nc1 (single isomer, unassigned; (-))	72	
CN1CCCC1c1ccc(/C=C/c2ccccc2)nc1 (stereo not given)	350	
CN1CCCC1c1ccc(CCCc2ccccc2)nc1 (single isomer, unassigned; (+))	> 10000	
CN1CCCC1c1ccc(CC(O)c2ccccc2)nc1 (stereo not given)	275	
CCCc1ccc(C2CCCN2C)cn1 (stereo not given)	17	
CN1CCCC1c1ccc(C(=O)O)nc1 (stereo not given)	> 10000	
